Assay results reported in PubChem BioAssay AID720508 (The Scripps Research Institute Molecular Screening Center, 2013).
Hit rate of the full screen: of about 370,000 compounds, about 500 (0.14%) were called active. The full list was thinned out, with actives kept by preference. Values without a mark were called inactive.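 The calls were made as follows: active = inhibition above the mean of compounds falling within the control limits plus 3 SD of them (cut at about 14% in these data); inactive = the rest.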

Each molecule was assayed against Fibrinogen beta chain (Homo sapiens) (UniProt P02675) (assay: small molecules displacing Tn7 from DD(E) complex – biochemical, fluorescence polarization, human fibrin, Tn7 probe, primary screen (AID 720508;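 also: 0% = plate median of compound wells and 100% = 10 µM Aha-Tn7 peptide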)). Details: FP displacement of FITC-Tn7 peptide from fibrin DD(E); at 8.3 µM; active compounds read high; 0% = median of compound wells per plate.
Chain of Fibrinogen beta chain (Homo sapiens) (P02675 whole entry, looked up): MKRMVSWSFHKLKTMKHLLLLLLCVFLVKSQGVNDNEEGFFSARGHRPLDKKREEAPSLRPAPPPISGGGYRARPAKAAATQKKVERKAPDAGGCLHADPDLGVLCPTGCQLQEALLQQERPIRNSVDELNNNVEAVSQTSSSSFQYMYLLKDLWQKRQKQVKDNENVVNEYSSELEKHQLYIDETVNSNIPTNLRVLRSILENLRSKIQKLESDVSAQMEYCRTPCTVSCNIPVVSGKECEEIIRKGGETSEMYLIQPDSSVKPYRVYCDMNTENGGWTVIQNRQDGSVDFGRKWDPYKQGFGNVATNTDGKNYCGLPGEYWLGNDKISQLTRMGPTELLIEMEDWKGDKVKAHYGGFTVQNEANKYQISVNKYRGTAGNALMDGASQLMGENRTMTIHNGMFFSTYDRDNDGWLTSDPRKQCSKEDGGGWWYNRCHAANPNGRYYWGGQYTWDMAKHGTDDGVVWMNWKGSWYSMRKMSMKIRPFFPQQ
Summary of the method: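 Assay system: Fibrin-DD(E) protein isolated from polymerized human fibrin clots; read-out basis: percent inhibition; medium: Tris/NaCl/CaCl2 buffer, pH 7.8; signal: FP measurement; incubation: 10 min plus 3 h, room temperature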
With COCCn1c(N)c(NCc2ccccc2)c(=O)[nH]c1=O the inhibition was 8.37%. Molecule Cc1nn(C(C)(C)C)c(OC(=O)CC(C)C)c1S(=O)(=O)c1ccccc1 has an inhibition of 1.04%. In the case of CC(C)C[C@H]1CNC(=S)N1C[C@H]1CCCN1C[C@H](Cc1ccc(O)cc1)N1C[C@H](Cc2ccc(O)cc2)N(CC2CCCCC2)C1=S, the inhibition is reported as -3.09%. COc1ccc(N=Nc2c(-c3ccc(OC)cc3)[nH]oc2=O)cc1 was tested, and the inhibition was 25.7% (active). CN(C(=O)C1CCN(c2ncnc3c2nc2n3CCCCC2)CC1)C1CCCCC1 was tested, and the inhibition was -2.26%. For COc1ccc(N=C2C=CC(=O)O2)cc1, the inhibition was -2.28%. CCc1nn(-c2cc(Oc3cccc4ccccc34)nc(-c3ccccc3)n2)c(N)c1C#N showed an inhibition of 4.4%. In the case of Cc1ccc(NC(=O)CN(C)C(=O)c2ccc(Cl)c(S(=O)(=O)NCc3ccco3)c2)cc1, the inhibition is reported as -3.83%. CCC(=O)N1CCN=C1SCc1ccc(F)cc1 gave an inhibition of 1.78%. Molecule Cc1ccc(CN2CCN(Cc3ccc(OCCO)cc3)CC2CCO)o1 (stereo unspecified) has an inhibition of 7.01%. For CN(C)CCNC(=O)C(C(=O)c1ccccc1)n1ccccc1=O (stereo unspecified), the inhibition was 8.86%. With CSCCNC(=O)c1ccc2nc(Cc3ccccc3F)oc2c1 the inhibition was -0.81%. With CC(C)(C)c1ccccc1NC(=O)CN1C(=O)NC2(CCCC2)C1=O the inhibition was -0.76%. COc1ccccc1C(=O)N1CCN=C1SCc1cccnc1 gave an inhibition of 3.49%. Cc1ccccc1CCNC(=O)C1CCC(=O)N(Cc2ccc(Cl)cc2)C1 (stereo unspecified) gave an inhibition of 7.94%. CCCC1CCC2(CCCN2CCOC(=O)NCc2ccccc2)CC1 (stereo unspecified) showed an inhibition of 2.73%. With O=C(NCc1cccnc1)Nc1ccccc1F the inhibition was -2.21%. In the case of CCc1nc2c(OCCC3CCCCC3)cccn2c1N(C)C(=O)c1ccco1, the inhibition is reported as -2.4%. COc1ccc(C(C(=O)NC2CCCCC2)N(C(=O)Cc2c[nH]c3ccccc23)c2ccccc2)cc1OC (stereo unspecified) was tested, and the inhibition was 2.39%. c1cc(-c2nn[nH]n2)ccc1CN1CCCCC1 was tested, and the inhibition was 14.4% (active). CC(=O)Nc1ccc(CN2CCN(Cc3ccc(F)c(F)c3)C(CCO)C2)cc1 (stereo unspecified) gave an inhibition of 0.97%. Work on Cc1cc(Nc2cccc(F)c2)n2ncnc2n1 yielded an inhibition of -2.61%. Work on CCO[C@H]1OC(C(=O)N2CCN(Cc3ccccc3)CC2)=C[C@@H](c2cn(C(C)=O)c3ccccc23)[C@@H]1CCCO yielded an inhibition of 7%. O=C(NC1CCCCN(Cc2cccc(C(F)(F)F)c2)C1=O)c1ccccc1I (stereo unspecified) gave an inhibition of 2.66%. CN(C(=O)CSc1nc(C2CC2)nc2ccccc12)c1nc(-c2ccccc2)cs1 showed an inhibition of -7.43%. In the case of CC(C)NC(=O)C1(C)CCCCN1Cc1cccc(C(F)(F)F)c1 (stereo unspecified), the inhibition is reported as 1.37%. OC(c1ccccc1)c1nc(-c2cnc3ccccc3c2)cs1 (stereo unspecified) was tested, and the inhibition was 15.7% (active). Work on C=CCN1CCN(c2ccncc2S(=O)(=O)N2CCN(C)CC2)CC1 yielded an inhibition of 7.05%. CSC1=NC2(C)CCCCC2C12C=CC(=O)C=C2 (stereo unspecified) gave an inhibition of 6.72%. Cc1c(C(=O)O)nnn1-c1nonc1N was tested, and the inhibition was 1.32%. In the case of CC(C)=CCCC1(C)C=Cc2c(ccc3c2[nH]c2cc(O)c(C)cc23)O1 (stereo unspecified), the inhibition is reported as -5.67%. COc1ccc(/C=C2\CCCC3C2=NN(C(=O)c2scnc2C)C3c2ccc(OC)cc2)cc1 (stereo unspecified) showed an inhibition of 2.65%. CCn1c(C)nc2c1C(=O)c1ccccc1C2=O gave an inhibition of -6.92%. With CC[C@@H]1CCCCc2ccccc2[C@@H](C(=O)C[C@H](O)CC(C)=O)OC1=O the inhibition was 1.6%. With O=C(c1c(Cl)cccc1Cl)N1CCN(c2cccc3[nH]ccc23)CC1 the inhibition was 2.06%. Work on C=CCOc1ccc(/C=C/C(=O)OCC(=O)NC2CCCCCC2)cc1 yielded an inhibition of 0.53%. CCN(CC)CCCC(C)n1c2nc(=O)[nH]c(=O)c-2nc2cc(Cl)ccc21 (stereo unspecified) showed an inhibition of -7.28%. NC1=NC(=O)C(Cc2cccc(Cl)c2)S1 (stereo unspecified) showed an inhibition of 2.82%. O=C(NNS(=O)(=O)c1ccc(F)cc1)c1ccc([N+](=O)[O-])cc1Cl showed an inhibition of 1.43%. For Cc1nnc(SCC(=O)Nc2ncc3c(n2)CC(C)(C)CC3=O)s1, the inhibition was 3.19%. In the case of Oc1ccc2ccc3cccc[n+]3c2c1, the inhibition is reported as 62.8% (active).
